From ChEMBL document CHEMBL1268999, “Triazolyl tryptoline derivatives as β-secretase inhibitors” (Bioorg Med Chem Lett, 2010)

Columns and labels:
Beta-secretase 1 [1] = target: T1, Beta-secretase 1 (Homo sapiens, UniProt P56817); experiment: Inhibition of human BACE1 at 5 uM
Method in brief: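 Recombinant human BACE1 enzymatic assay with a FRET substrate (fluorescence resonance energy transfer read-out). Candidates were crude Cu(I)-catalysed azide–alkyne products made in microtiter plates with more than 80% conversion by LC–MS. They were diluted in 50 mM sodium acetate (pH 4.5) to 25 mM stocks, based on azide input.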

Cytochrome P450 2D6 = Cytochrome P450 2D6 (Homo sapiens, UniProt P10635); experiment: Inhibition of CYP2D6; type: ADME
Method in brief: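 CYP2D6 inhibition reported as a categorical score, where 0 = non-inhibitor.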

[2] = Protein binding in plasma; type: ADME, cell-free; conditions: read-out: PPB
Method in brief: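 Plasma protein binding reported as a categorical level: 1 = binding >90%; 2 = binding >95%.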

Hepatocyte = experiment: Toxicity in hepatocytes; type: cell-based
Rattus norvegicus = experiment: Toxicity in po dosed rat; type: organism-based; conditions: in vivo
[3] = Solubility of the compound; type: physicochemical
Method in brief: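 Aqueous solubility reported as a categorical level on a 0–3 scale, where 0 = extremely low and 3 = good.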

Beta-secretase 1 [4] = target: T1, Beta-secretase 1; experiment: Inhibition of human recombinant BACE1 by FRET assay
Method in brief: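 Recombinant human BACE1 assayed by fluorescence resonance energy transfer (FRET) cleavage of a FRET substrate. They were diluted in 50 mM sodium acetate (pH 4.5) to 25 mM stocks, based on azide input. A purified resynthesised compound was also tested.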

Cathepsin D = Cathepsin D (Homo sapiens, UniProt P07339); experiment: Inhibition of human recombinant Cathepsin D by FRET assay
Cathepsin D, sequence (P07339 65-162 limits assumed): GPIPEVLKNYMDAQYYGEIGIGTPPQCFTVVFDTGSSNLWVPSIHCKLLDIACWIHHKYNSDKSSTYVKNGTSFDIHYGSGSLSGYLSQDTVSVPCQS
Cathepsin D, sequence (P07339 169-412 limits assumed): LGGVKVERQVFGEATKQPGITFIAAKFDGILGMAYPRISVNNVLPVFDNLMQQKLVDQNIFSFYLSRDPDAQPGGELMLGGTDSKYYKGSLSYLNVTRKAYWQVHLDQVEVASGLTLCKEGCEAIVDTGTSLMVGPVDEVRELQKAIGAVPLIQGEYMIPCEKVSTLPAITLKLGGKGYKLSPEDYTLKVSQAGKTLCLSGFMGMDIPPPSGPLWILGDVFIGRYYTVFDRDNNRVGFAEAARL

T1 sequence (P56817 whole entry): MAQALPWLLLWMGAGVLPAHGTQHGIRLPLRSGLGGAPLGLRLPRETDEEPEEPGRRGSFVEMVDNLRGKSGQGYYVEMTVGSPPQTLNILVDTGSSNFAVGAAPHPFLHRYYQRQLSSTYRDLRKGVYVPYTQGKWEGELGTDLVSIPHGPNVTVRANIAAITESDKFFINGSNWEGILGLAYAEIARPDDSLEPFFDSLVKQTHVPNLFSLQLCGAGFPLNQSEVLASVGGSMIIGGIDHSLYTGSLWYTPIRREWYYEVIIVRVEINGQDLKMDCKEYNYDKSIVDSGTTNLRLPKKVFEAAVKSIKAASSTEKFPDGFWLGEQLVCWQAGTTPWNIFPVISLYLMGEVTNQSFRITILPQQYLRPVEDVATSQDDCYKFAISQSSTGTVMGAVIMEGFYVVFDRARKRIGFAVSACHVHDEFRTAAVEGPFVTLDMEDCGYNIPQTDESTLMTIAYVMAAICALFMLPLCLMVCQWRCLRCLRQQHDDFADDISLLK
Cytochrome P450 2D6, sequence (P10635 whole entry): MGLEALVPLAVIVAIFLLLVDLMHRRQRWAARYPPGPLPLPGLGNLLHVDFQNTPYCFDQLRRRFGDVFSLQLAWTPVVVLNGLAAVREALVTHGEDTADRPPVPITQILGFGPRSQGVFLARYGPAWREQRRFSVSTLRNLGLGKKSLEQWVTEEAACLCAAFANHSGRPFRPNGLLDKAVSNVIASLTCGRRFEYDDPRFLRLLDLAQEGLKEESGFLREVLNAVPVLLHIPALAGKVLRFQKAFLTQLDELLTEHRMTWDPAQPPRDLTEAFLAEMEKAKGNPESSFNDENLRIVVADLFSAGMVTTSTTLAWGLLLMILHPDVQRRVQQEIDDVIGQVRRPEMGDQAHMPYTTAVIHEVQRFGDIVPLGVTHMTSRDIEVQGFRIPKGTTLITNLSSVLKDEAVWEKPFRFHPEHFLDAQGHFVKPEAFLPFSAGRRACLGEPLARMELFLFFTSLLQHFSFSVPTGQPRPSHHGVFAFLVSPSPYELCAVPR

| inhibition (Beta-secretase 1 [1]) [%] | SMILES | further results |
| --- | --- | --- |
| < 50 | OC1(c2cn(C[C@@H]3Cc4c([nH]c5ccccc45)CN3)nn2)c2ccccc2-c2ccccc21 | – |
| < 50 | c1ccc2c(-c3cn(C[C@@H]4Cc5c([nH]c6ccccc56)CN4)nn3)cccc2c1 | – |
| < 50 | Cc1nnc(SCc2cn(C[C@@H]3Cc4c([nH]c5ccccc45)CN3)nn2)s1 | – |
| < 50 | Cc1ccc(-c2cn(C[C@@H]3Cc4c([nH]c5ccccc45)CN3)nn2)cc1 | – |
| < 50 | CC(=O)CC(=O)NCc1cn(C[C@@H]2Cc3c([nH]c4ccccc34)CN2)nn1 | – |
| < 50 | CCCC(O)c1cn(C[C@@H]2Cc3c([nH]c4ccccc34)CN2)nn1 (some centres undefined) | – |
| – | CC[C@H]1CN2CCc3c([nH]c4ccccc34)[C@H]2C[C@@H]1C[C@@H]1NCCc2c1[nH]c1ccccc21 | inhibition (INH) (Cytochrome P450 2D6): Not Active; fraction unbound [2]: < 0.05; Activity (Hepatocyte): Toxic; LD50 (Rattus norvegicus): 235.5 µg/g; solubility [3]: Insoluble |
| < 50 | c1ccc2c3c([nH]c2c1)CN[C@H](Cn1cc(Cn2ccnc2)nn1)C3 | – |
| < 50 | N#CCCc1cn(C[C@@H]2Cc3c([nH]c4ccccc34)CN2)nn1 | – |
| < 50 | c1ccc2c3c([nH]c2c1)CN[C@H](Cn1cc(COC2CCCCO2)nn1)C3 (some centres undefined) | – |
| < 50 | Fc1cc(F)cc(-c2cn(C[C@@H]3Cc4c([nH]c5ccccc45)CN3)nn2)c1 | – |
| < 50 | c1ccc2c3c([nH]c2c1)CN[C@H](Cn1cc(COC[C@H]2CO2)nn1)C3 | – |
| < 50 | CCOC(OCC)c1cn(C[C@@H]2Cc3c([nH]c4ccccc34)CN2)nn1 | – |
| < 50 | c1ccc(SCc2cn(C[C@@H]3Cc4c([nH]c5ccccc45)CN3)nn2)cc1 | – |
| < 50 | c1ccc2c3c([nH]c2c1)CN[C@H](Cn1cc(-c2ccsc2)nn1)C3 | – |
| < 50 | CC(=O)c1ccc(-c2cn(C[C@@H]3Cc4c([nH]c5ccccc45)CN3)nn2)cc1 | – |
| < 50 | OC1(c2cn(C[C@@H]3Cc4c([nH]c5ccccc45)CN3)nn2)CCCC1 | – |
| < 50 | c1ccc(-c2ccc(-c3cn(C[C@@H]4Cc5c([nH]c6ccccc56)CN4)nn3)cc2)cc1 | – |
| < 50 | Nc1cccc(-c2cn(C[C@@H]3Cc4c([nH]c5ccccc45)CN3)nn2)c1 | – |
| < 50 | CC(O)c1cn(C[C@@H]2Cc3c([nH]c4ccccc34)CN2)nn1 (some centres undefined) | – |
| < 50 | OC/C=C/c1cn(C[C@@H]2Cc3c([nH]c4ccccc34)CN2)nn1 | – |
| – | c1ccc2c3c([nH]c2c1)CNCC3 [TRYPTOLINE] | inhibition (INH) (Cytochrome P450 2D6): Not Active; fraction unbound [2]: < 0.1; Activity (Hepatocyte): Non-toxic; LD50 (Rattus norvegicus): 701500 µg/g; solubility [3]: Soluble |
| < 50 | OC(c1ccccc1)c1cn(C[C@@H]2Cc3c([nH]c4ccccc34)CN2)nn1 (some centres undefined) | – |

| SMILES | inhibition (Beta-secretase 1 [1]) [%] | further results |
| --- | --- | --- |
| COc1ccc2cc(-c3cn(C[C@@H]4Cc5c([nH]c6ccccc56)CN4)nn3)ccc2c1 | > 50 | IC50 (Beta-secretase 1 [4]): 1490 nM; IC50 (Cathepsin D): > 100000 nM |
